Experimental data as given in ChEMBL document CHEMBL4732088, “Identification and optimization of piperlongumine analogues as potential antioxidant and anti-inflammatory agents via activation of Nrf2” (Eur J Med Chem, 2021).
Active and inactive are the calls of the source. The rule behind the calls is not given here.

Columns and labels:
[1] = system: PC-12; assay: Protection against 6-OHDA-induced mitochondrial dysfunction in rat PC12 cells assessed as change in mitochondrial membrane potential at 20 uM pretreated with compound followed by 6-OHDA addition by JC-1 staining based flow cytometry (reference value: 73.2 %); format: functional
Procedure, shortened: (§1)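 Mitochondrial membrane potential in PC12 cells pretreated with compound (5, 10, 20 μM), then exposed to H₂O₂ (200 μM) or 6-OHDA (150 μM). JC-1 staining, red-to-green fluorescence shift read by flow cytometry. Mean ± SD, n = 3.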

[2] = system: PC-12; assay: Protection against 6-OHDA-induced apoptosis in rat PC12 cells assessed as viable cells at 5 uM incubated for 24 hrs by annexin V FITC/propidium iodide staining based flow cytometry (reference value: 72.0 %); format: functional; settings: read-out: Activity
[3] = system: PC-12; assay: Protection against 6-OHDA-induced apoptosis in rat PC12 cells assessed as late apoptotic cells at 20 uM incubated for 24 hrs by annexin V FITC/propidium iodide staining based flow cytometry (reference value: 7.6 %); format: functional
[4] = molecular target: T1, Nuclear factor erythroid 2-related factor 2 (Mus musculus) (UniProt Q60795); assay: Activation of Nrf2 in mouse BV2 cells assessed as upregulation of GCLM protein expression after 24 hrs by Western blot analysis; format: cell-based; settings: BV-2, filed as activator, dose 5-20 µM
T1 sequence (whole entry): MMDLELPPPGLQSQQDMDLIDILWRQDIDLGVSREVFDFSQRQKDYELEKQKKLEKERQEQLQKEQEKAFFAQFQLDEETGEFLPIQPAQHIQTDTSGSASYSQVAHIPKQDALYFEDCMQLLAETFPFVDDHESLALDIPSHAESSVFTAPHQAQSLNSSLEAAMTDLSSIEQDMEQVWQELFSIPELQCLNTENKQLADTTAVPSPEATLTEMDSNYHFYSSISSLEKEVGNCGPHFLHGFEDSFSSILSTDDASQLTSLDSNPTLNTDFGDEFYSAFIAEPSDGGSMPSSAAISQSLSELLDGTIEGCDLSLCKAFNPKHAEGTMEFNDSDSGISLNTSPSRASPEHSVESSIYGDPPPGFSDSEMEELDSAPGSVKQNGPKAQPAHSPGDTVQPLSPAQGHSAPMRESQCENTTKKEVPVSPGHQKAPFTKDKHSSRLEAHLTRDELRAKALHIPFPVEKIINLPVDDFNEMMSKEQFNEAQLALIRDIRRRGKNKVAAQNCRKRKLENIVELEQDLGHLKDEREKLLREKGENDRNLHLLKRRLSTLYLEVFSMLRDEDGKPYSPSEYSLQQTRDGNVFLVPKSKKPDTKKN
Procedure, shortened: (§2)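 BV2 microglia exposed to compound for 24 h over a concentration series; Nrf2, NQO1, HO-1, TrxR1, GCLM and GCLC protein levels read by Western blot.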

[5] = system: PC-12; assay: Protection against 6-OHDA-induced apoptosis in rat PC12 cells assessed as late apoptotic cells at 10 uM incubated for 24 hrs by annexin V FITC/propidium iodide staining based flow cytometry (reference value: 7.6 %); format: functional
[6] = molecular target: T1, Nuclear factor erythroid 2-related factor 2 (Mus musculus); assay: Activation of Nrf2 in mouse BV2 cells assessed as upregulation of GCLC protein expression after 24 hrs by Western blot analysis; format: cell-based; settings: BV-2, filed as activator, dose 5-20 µM; procedure, shortened: as §2
[7] = molecular target: T2, Nuclear factor erythroid 2-related factor 2 (Rattus norvegicus) (UniProt O54968); assay: Activation of Nrf2 in rat PC12 cells assessed as increase in HO-1 protein level after 24 hrs by Western blot analysis; format: cell-based; settings: PC-12, filed as activator, dose 5-20 µM
T2 sequence (whole entry): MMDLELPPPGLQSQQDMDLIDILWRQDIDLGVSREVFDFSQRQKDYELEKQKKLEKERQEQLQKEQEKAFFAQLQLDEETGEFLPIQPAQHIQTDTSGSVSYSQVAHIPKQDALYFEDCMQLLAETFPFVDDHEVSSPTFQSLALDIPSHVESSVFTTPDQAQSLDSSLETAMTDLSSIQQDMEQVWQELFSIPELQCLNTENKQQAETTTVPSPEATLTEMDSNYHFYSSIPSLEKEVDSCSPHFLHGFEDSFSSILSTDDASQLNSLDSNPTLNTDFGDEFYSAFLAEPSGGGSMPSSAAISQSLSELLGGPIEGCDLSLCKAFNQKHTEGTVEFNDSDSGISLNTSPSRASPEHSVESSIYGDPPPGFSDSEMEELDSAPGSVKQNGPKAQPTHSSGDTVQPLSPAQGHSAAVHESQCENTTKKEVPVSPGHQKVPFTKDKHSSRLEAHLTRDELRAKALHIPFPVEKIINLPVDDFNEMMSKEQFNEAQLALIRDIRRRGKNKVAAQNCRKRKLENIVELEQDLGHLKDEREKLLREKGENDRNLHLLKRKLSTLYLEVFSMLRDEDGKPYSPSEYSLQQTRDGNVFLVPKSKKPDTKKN
Procedure, shortened: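 PC12 cells treated with compound for 24 h at rising concentrations; NQO1, HO-1, TrxR1, GCLM, GCLC protein detected by Western blot.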

[8] = system: PC-12; assay: Protection against H2O2-induced oxidative damage in rat PC12 cells assessed as intracellular ROS level by measuring mean fluorescence intensity at 5 uM pretreated with compound followed by H2O2 stimulation by DCFH-DA staining based flow cytometry (reference value: 233032.55); format: functional
[9] = system: BV-2; assay: Antiinflammatory activity in mouse BV2 cells transfected with Nrf2 siRNA assessed as reduction in LPS-induced NO production at 20 uM pretreated with compound followed by LPS stimulation for 18 hrs
[10] = system: PC-12; assay: Protection against H2O2-induced mitochondrial dysfunction in rat PC12 cells assessed as change in mitochondrial membrane potential loss at 10 uM pretreated with compound followed by H2O2 addition by JC-1 staining based flow cytometry (reference value: 21.3 %); format: functional; procedure, shortened: as §1
[11] = system: PC-12; assay: (§3) Prevention of H2O2-induced calcium overload in rat PC12 cells assessed as reduction in intracellular free calcium by measuring mean fluorescence intensity at 5 uM pretreated with compound followed by H2O2 addition measured after 24 hrs by Fluo-3AM based fluorescence assay (reference value: 17791.36%); format: functional
[12] = system: PC-12; assay: Neuroprotective activity against 6-OHDA-induced cell damage in rat PC12 cells preincubated for 24 hrs followed by 6-OHDA treatment by MTT assay; format: functional, cell-based; settings: dose 5-20 µM
Procedure, shortened: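 PC12 cells pretreated 24 h with compound (5, 10, 20 μM), then H₂O₂ (200 μM) or 6-OHDA (150 μM); viability by MTT; mean ± SD, three independent experiments.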

[13] = system: PC-12; assay: as §3, with “6-OHDA-induced” for “H2O2-induced”, “6-OHDA” for “H2O2”, “6708.18%)” for “17791.36%)”; format: functional
[14] = system: PC-12; assay: Protection against H2O2-induced oxidative damage in rat PC12 cells assessed as intracellular ROS level by measuring mean fluorescence intensity at 10 uM pretreated with compound followed by H2O2 stimulation by DCFH-DA staining based flow cytometry (reference value: 233032.55); format: functional
[15] = system: PC-12; assay: Protection against 6-OHDA-induced oxidative damage in rat PC12 cells assessed as intracellular ROS level by measuring mean fluorescence intensity at 5 uM pretreated with compound followed by 6-OHDA stimulation by DCFH-DA staining based flow cytometry (reference value: 26327.34); format: functional
[16] = system: PC-12; assay: as §3, with “10” for “5”; format: functional

**Q.** `CCN(C)C(=O)N1CCN(C(=O)/C=C/c2ccc(F)cc2)C1=O` was tested. Which Activity [1] did it give?
**A.** 89.3%

**Q.** And the viability at 5 µM [2]?
**A.** 81.5%

**Q.** What about the Activity [3] of the same compound?
**A.** 5%

**Q.** And the Activity [4]?
**A.** Dose-dependent effect

**Q.** And the Activity [5]?
**A.** 6.3%

**Q.** What about the Activity [6] of the same compound?
**A.** Dose-dependent effect

**Q.** And the Activity [7]?
**A.** Dose-dependent effect

**Q.** What about the Flu intensity [8] of the same compound?
**A.** 205329.36

**Q.** What about the Activity [9] of the same compound?
**A.** inactive

**Q.** What about the Activity [10] of the same compound?
**A.** 9.7%

**Q.** And the Flu intensity [11]?
**A.** 8721.73

**Q.** What about the Activity [12] of the same compound?
**A.** Dose-dependent effect

**Q.** And the Flu intensity [13]?
**A.** 4910.91

**Q.** And the Flu intensity [14]?
**A.** 146612.92

**Q.** What about the Flu intensity [15] of the same compound?
**A.** 18168.07

**Q.** What about the Flu intensity [16] of the same compound?
**A.** 7793.41
